Reference: ChEMBL document CHEMBL1629492 (Eur J Med Chem, 2010)

What was measured:
Rattus norvegicus [1] = species on record: Rattus norvegicus; assay: Selectivity ratio of EC50 for alpha1A adrenoceptor in Wistar rat vas deferens to EC50 for Alpha-1B adrenoceptor in Wistar rat spleen; format: tissue-based
Rattus norvegicus [2] = species on record: Rattus norvegicus; assay: Selectivity ratio of EC50 for alpha1A adrenoceptor in Wistar rat vas deferens to Ki for Alpha-1B adrenoceptor in Wistar rat spleen; format: tissue-based
[3] = target: T1, Alpha-1D adrenergic receptor (Rattus norvegicus) (UniProt P23944); conditions: Wistar, Thoracic aorta
T1 sequence (whole entry): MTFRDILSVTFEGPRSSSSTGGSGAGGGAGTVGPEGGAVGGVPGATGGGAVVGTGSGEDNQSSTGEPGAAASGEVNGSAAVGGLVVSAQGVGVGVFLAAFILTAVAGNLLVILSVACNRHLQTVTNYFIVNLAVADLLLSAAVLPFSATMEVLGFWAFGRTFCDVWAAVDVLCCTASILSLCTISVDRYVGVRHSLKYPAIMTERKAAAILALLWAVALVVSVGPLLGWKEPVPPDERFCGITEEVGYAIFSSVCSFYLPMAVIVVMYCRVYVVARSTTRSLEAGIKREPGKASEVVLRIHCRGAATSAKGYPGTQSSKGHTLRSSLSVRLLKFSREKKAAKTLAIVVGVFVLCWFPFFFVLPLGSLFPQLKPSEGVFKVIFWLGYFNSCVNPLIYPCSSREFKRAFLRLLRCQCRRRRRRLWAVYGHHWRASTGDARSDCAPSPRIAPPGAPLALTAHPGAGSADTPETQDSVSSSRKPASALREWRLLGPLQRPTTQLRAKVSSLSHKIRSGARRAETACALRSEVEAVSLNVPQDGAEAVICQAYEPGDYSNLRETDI

[4] = target: T2, Alpha-1B adrenergic receptor (Homo sapiens, UniProt P35368); assay: Displacement of [3H]prazosin from human Alpha-1B adrenoceptor expressed in CHO cells; format: cell-based
T2 sequence (P35368 whole entry): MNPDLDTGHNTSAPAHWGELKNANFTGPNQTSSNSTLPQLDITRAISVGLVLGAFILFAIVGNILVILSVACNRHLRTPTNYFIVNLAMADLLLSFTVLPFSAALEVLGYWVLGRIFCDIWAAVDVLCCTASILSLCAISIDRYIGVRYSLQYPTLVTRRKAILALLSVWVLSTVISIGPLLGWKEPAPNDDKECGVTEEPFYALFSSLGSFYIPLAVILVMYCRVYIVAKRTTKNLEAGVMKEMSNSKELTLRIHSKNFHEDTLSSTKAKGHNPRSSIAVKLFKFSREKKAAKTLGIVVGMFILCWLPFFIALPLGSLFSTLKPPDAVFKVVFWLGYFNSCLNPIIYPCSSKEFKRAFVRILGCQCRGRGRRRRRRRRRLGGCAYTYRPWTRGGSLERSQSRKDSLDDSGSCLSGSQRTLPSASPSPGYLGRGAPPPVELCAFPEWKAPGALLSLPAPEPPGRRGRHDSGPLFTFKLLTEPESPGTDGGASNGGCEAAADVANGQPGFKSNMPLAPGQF
How it was run: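 Membranes ([…], as printed) from CHO cells stably expressing the cloned human α1b subtype were incubated with 0.1–0.4 nM [³H]prazosin and competitor (1 pM up to the top concentration) in 50 mM Tris-HCl, pH 7.4, for 30 min at 25 °C. Non-specific binding was defined with phentolamine, and incubations ended by filtration. Ki was derived from IC50 by Cheng–Prusoff. Reported as pKi from 2–3 triplicate experiments.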

[5] = target: T3, Alpha-1B adrenergic receptor (Rattus norvegicus) (UniProt P15823); assay: (§1) Antagonist activity at Alpha-1B adrenoceptor in Wistar rat spleen assessed as phenylephrine induced contractions after 30 mins; format: functional, tissue-based
T3 sequence (whole entry): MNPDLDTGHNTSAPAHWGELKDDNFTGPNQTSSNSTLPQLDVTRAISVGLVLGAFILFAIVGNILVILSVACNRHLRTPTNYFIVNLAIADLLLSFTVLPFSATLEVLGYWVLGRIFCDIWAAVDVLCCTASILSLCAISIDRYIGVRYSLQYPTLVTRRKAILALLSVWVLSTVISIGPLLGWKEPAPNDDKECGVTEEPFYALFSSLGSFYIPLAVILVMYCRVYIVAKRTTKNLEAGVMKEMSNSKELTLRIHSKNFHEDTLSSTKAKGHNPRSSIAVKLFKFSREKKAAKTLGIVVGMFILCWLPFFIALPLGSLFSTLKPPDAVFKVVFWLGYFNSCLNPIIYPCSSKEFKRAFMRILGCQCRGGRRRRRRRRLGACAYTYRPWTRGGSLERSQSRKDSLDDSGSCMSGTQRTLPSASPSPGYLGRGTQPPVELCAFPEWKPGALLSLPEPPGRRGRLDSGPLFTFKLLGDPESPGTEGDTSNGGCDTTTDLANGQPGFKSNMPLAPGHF
How it was run: (§2)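 Spleen strips from male Wistar rats (275–300 g) were set up in a 20 mL bath of physiological salt solution (pH 7.4, 37 °C, 95% O2/5% CO2) under 1 g tension and equilibrated 2 h. Two cumulative phenylephrine curves were run, each followed by 30 min washing, then 30 min incubation with vehicle or antagonist before a third curve. Values are Schild pA2, or pKB where slopes were nonparallel; 4–6 experiments.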

Rattus norvegicus [6] = species on record: Rattus norvegicus; assay: Selectivity ratio of Ki for alpha1A adrenoceptor in Wistar rat vas deferens to Ki for Alpha-1B adrenoceptor in Wistar rat spleen; format: tissue-based
[7] = target: T4, Alpha-1A adrenergic receptor (Rattus norvegicus) (UniProt P43140); assay: (§3) Antagonist activity at alpha1A adrenoceptor in Wistar rat vas deferens assessed as noradrenaline induced contractions after 30 mins; format: functional, tissue-based
T4 sequence (whole entry): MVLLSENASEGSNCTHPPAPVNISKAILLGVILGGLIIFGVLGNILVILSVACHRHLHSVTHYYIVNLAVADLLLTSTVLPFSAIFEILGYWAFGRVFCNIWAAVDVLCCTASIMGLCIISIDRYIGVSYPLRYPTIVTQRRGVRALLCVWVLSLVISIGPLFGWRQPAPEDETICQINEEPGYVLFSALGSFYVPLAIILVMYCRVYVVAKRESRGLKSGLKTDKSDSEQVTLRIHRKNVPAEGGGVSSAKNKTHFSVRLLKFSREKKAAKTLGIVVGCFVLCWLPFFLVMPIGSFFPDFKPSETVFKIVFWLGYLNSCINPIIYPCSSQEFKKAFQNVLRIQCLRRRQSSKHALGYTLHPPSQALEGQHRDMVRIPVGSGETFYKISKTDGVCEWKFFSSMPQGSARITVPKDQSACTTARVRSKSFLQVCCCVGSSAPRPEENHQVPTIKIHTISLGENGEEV
How it was run: (§4)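 Prostatic portions (2 cm) of vas deferens from male Wistar rats (275–300 g) were held under 0.35 g tension in Tyrode solution at 37 °C with cocaine present. Tissues were equilibrated 45 min, primed twice with noradrenaline, then given a cumulative isotonic noradrenaline curve.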

Rattus norvegicus [8] = species on record: Rattus norvegicus; assay: Selectivity ratio of EC50 for alpha1D adrenoceptor in Wistar rat thoracic aorta to Ki for Alpha-1B adrenoceptor in Wistar rat spleen; format: tissue-based
[9] = target: T5, Alpha-1A adrenergic receptor (Rattus norvegicus, UniProt P43140); assay: as §3; format: functional, tissue-based; conditions: read-out: pA2 (converted); how it was run: as §4
T5 sequence (P43140 whole entry): T4 sequence (whole entry)

[10] = target: T6, Alpha-1B adrenergic receptor (Rattus norvegicus, UniProt P15823); assay: as §1; format: functional, tissue-based; conditions: read-out: pA2 (converted); how it was run: as §2
T6 sequence (P15823 whole entry): T3 sequence (whole entry)

Compound	Selectivity ratio (Rattus norvegicus [1])	Selectivity ratio (Rattus norvegicus [2])	pKb [3]	Ki [4]	pKb [5]	Selectivity ratio (Rattus norvegicus [6])	pKb [7]	Selectivity ratio (Rattus norvegicus [8])	Kb [9]	Kb [10]
COc1ccc(C[C@@H](C)NCCOc2ccccc2OCc2ccccc2)cc1S(N)(=O)=O	12	12	9.2	2.09 nM	8.57	12	9.66	4		
COc1ccc(C[C@@H](C)NC[C@@H]2Oc3ccccc3O[C@@H]2C)cc1S(N)(=O)=O	1	1		31.6 nM	7.76	1		0.8	16.2 nM	
COc1ccc(C[C@@H](C)NCCOc2ccccc2OC(C)C)cc1S(N)(=O)=O	7	7		1.91 nM	8.81	7	9.66	3		
COc1ccc(C[C@@H](C)NC[C@H]2Oc3ccccc3O[C@H]2C)cc1S(N)(=O)=O	1	1		67.6 nM		1		0.5	30.2 nM	30.9 nM
COc1ccc(C[C@@H](C)NCCOc2ccccc2OCC(F)(F)F)cc1S(N)(=O)=O	4	4		5.5 nM		4		1	0.263 nM	1.1 nM
